According to ChEMBL document CHEMBL1132449, “Pyrroloquinoxaline derivatives as high-affinity and selective 5-HT(3) receptor agonists: synthesis, further structure-activity relationships, and biological studies” (J Med Chem, 1999):

What was measured:
[1] = target: T1, Serotonin 3 (5-HT3) receptor (Rattus norvegicus, UniProt P35563+Q9JJ16); assay: Binding affinity against 5-hydroxytryptamine 3 (5-HT3) receptor from rat cortical homogenate using [3H]zacopride as radioligand
T1 sequence (P35563 whole entry): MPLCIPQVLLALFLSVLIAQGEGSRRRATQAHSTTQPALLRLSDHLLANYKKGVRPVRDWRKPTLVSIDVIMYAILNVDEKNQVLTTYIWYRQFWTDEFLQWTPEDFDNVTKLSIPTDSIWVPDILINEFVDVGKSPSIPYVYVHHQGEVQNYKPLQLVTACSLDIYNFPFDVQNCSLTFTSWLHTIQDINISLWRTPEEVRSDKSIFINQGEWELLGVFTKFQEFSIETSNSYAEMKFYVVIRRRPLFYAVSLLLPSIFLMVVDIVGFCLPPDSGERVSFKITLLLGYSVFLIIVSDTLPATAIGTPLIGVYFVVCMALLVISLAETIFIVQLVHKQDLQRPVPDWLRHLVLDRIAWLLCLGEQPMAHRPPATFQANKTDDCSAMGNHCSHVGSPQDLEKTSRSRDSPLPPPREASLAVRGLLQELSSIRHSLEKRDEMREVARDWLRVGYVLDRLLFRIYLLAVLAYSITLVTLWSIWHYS
T1 sequence (Q9JJ16 whole entry): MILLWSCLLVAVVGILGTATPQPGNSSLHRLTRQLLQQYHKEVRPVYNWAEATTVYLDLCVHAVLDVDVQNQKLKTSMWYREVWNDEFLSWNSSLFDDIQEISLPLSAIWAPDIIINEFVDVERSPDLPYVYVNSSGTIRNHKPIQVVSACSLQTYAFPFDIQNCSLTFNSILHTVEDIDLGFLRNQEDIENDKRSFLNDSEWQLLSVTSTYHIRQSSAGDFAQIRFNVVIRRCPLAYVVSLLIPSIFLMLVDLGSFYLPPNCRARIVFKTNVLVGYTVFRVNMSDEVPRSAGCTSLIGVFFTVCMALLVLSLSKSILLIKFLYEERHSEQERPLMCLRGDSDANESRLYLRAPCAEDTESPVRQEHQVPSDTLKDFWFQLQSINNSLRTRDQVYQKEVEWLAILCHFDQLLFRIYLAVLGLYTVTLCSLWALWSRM
Outline: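 Male rat cortices, stored at -80 °C, were homogenized in ice-cold 25 mM Tris HCl pH 7.4 and spun at 50000g. Membranes were preincubated 10 min at 37 °C, washed, and resuspended with 10 µM pargyline (10 mg tissue/sample). They were incubated with 0.4 nM (final) [3H]zacopride for 30 min at 25 °C, filtered through PEI-treated GF/B and counted. IC50 came from dose-inhibition curves, mean ± SEM of three determinations.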

[2] = target: T1, Serotonin 3 (5-HT3) receptor; assay: The compound was tested for the binding affinity against 5-hydroxytryptamine 3 receptor using [3H]zacopride as radioligand.; assay type: protein-complex assay
[3] = The compound was tested for brain to plasma partition in rat; assay type: ADME, organism-based; conditions: brain and plasma, read-out: AUC ratio
Outline: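 Male CD-COBS rats (175-200 g) received hydrochloride salts in saline i.v. at 5 mg/kg and were killed 60, 120 and 180 min after dosing. Plasma and brain levels were measured by HPLC-UV (254 nm) after liquid-liquid or solid-phase extraction with an internal standard. The ratio is brain-to-plasma AUC_t, 2-3 rats per point.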

[4] = target: Serotonin 3 (5-HT3) receptor; assay: Effective concentration against 5-Hydroxytryptamine 3 receptor by measuring [14C]guanidinium uptake on NG108-15 cells.; assay type: functional, cell-based
NG108-15 [5] = assay: The compound was tested for efficacy against 5-Hydroxytryptamine 3 receptor by measuring [14C]guanidinium uptake on NG108-15 cells; PA=Partial agonist; assay type: functional, cell-based; conditions: filed as partial agonist
Outline: (§1)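 NG108-15 cells, grown 2 days, were washed in HEPES saline pH 7.4. They were exposed 10 min at 37 °C to buffer (135 mM NaCl, 10 mM guanidinium) with […] [14C]guanidinium, 1 mM 5-HT, […] and/or 8 drug concentrations. Cells were washed in ice-cold choline buffer, dissolved in NaOH and counted by scintillation. Assays run in triplicate.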

[6] = target: T1, Serotonin 3 (5-HT3) receptor; assay: The compound was tested for binding affinity against 5-hydroxytryptamine 3 receptor from NG108-15 cells using [3H]zacopride as radioligand; assay type: cell-based
Outline: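 NG108-15 cells were grown in DMEM with 10% inactivated FCS plus HAT at 37 °C, 10% CO2, harvested by shaking and pelleted. About 420 000 cells/sample in 50 mM Tris HCl pH 7.5 with 25 mM NaCl were incubated with 0.4 nM (final) [3H]zacopride for 60 min at 25 °C, then filtered and counted. IC50 is mean ± SEM of three determinations.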

[7] = target: T2, 5-hydroxytryptamine receptor 4 (Cavia porcellus, UniProt O70528); assay: The compound was tested for the binding affinity against 5-hydroxytryptamine 4 receptor using [3H]GR-113808 as radioligand
Outline: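 Male guinea pig striatal membranes, washed and preincubated at 37 °C, were incubated with 0.1 nM (final) [3H]GR113808 for 30 min at 37 °C.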

[8] = target: T3, 5-hydroxytryptamine receptor 2C (Rattus norvegicus, UniProt P08909); assay: The compound was tested for the binding affinity against 5-hydroxytryptamine 2C receptor using [3H]mesulergine as radioligand
T3 sequence (P08909 whole entry): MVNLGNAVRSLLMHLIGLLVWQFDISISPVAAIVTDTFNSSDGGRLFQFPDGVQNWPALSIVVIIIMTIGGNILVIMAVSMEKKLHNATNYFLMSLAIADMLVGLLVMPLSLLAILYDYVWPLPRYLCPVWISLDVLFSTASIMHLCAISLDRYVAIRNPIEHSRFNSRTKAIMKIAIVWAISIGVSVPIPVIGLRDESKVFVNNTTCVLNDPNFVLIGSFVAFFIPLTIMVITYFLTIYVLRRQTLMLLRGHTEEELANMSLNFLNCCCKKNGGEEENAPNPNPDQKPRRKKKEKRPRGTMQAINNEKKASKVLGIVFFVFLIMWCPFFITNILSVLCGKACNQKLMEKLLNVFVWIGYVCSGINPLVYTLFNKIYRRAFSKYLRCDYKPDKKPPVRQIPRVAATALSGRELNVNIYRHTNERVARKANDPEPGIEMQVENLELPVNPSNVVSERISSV

[9] = target: T4, 5-hydroxytryptamine receptor 2A (Rattus norvegicus, UniProt P14842); assay: The compound was tested for the binding affinity against 5-hydroxytryptamine 2A receptor using [3H]ketanserin as radioligand
[10] = target: T5, 5-hydroxytryptamine receptor 1A (Rattus norvegicus, UniProt P19327); assay: The compound was tested for the binding affinity against 5-hydroxytryptamine 1A receptor using [3H]8-OH-DPAT as radioligand.
T5 sequence (P19327 whole entry): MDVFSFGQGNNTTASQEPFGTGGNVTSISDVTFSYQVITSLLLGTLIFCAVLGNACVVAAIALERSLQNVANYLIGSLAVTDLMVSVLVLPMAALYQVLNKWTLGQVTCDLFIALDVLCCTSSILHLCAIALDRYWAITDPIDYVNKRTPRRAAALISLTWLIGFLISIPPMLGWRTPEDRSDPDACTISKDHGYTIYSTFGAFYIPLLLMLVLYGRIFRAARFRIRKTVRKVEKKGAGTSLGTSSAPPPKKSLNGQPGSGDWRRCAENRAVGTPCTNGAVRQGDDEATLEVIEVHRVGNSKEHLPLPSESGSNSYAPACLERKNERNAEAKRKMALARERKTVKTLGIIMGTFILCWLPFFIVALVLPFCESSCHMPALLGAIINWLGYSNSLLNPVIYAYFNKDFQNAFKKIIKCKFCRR

[11] = target: T1, Serotonin 3 (5-HT3) receptor; assay: The compound was tested for the binding affinity against 5-hydroxytryptamine 3 receptor using [3H]zacopride as radioligand; assay type: protein-complex assay
[12] = target: T6, 5-hydroxytryptamine receptor 1B (Rattus norvegicus, UniProt P28564); assay: The compound was tested for the binding affinity against 5-hydroxytryptamine 1B receptor using [3H]5-HT as radioligand
NG108-15 [13] = assay: The compound was tested for efficacy against 5-Hydroxytryptamine 3 receptor by measuring [14C]guanidinium uptake on NG108-15 cells.; A = Agonist; assay type: functional, cell-based; conditions: filed as agonist; outline: as §1
[14] = target: T6, 5-hydroxytryptamine receptor 1B; assay: The compound was tested for the binding affinity against 5-hydroxytryptamine 1B receptor using [3H]5-HT as radioligand.
[15] = target: T4, 5-hydroxytryptamine receptor 2A; assay: The compound was tested for the binding affinity against 5-hydroxytryptamine 2A receptor using [3H]ketanserin as radioligand.
[16] = target: T2, 5-hydroxytryptamine receptor 4; assay: The compound was tested for the binding affinity against 5-hydroxytryptamine 4 receptor using [3H]GR-113808 as radioligand.
[17] = target: T3, 5-hydroxytryptamine receptor 2C; assay: The compound was tested for the binding affinity against 5-hydroxytryptamine 2C receptor using [3H]Mesulergine as radioligand.

T4 sequence (P14842 whole entry): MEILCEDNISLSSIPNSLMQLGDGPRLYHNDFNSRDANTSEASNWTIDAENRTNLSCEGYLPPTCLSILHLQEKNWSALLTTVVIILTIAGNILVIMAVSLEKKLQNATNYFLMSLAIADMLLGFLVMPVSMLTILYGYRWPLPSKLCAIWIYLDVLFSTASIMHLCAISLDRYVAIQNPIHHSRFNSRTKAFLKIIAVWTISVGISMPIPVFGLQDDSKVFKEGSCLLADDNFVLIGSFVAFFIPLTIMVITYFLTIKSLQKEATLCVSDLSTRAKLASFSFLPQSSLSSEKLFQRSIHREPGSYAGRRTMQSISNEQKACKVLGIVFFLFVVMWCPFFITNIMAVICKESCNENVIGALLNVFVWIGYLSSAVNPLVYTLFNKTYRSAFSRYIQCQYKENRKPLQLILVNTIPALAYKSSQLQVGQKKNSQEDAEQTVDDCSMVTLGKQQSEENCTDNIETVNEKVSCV
T2 sequence (O70528 whole entry): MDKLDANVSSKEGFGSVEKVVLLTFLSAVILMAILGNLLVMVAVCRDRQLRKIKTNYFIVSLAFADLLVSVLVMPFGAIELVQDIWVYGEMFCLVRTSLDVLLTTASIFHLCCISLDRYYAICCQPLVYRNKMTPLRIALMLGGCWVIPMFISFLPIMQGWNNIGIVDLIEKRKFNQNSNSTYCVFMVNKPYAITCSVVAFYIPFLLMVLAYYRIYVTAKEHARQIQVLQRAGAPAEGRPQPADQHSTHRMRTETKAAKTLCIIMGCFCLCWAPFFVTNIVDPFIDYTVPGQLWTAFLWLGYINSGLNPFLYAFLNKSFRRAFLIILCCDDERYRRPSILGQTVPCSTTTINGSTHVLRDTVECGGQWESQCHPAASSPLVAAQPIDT
T6 sequence (P28564 whole entry): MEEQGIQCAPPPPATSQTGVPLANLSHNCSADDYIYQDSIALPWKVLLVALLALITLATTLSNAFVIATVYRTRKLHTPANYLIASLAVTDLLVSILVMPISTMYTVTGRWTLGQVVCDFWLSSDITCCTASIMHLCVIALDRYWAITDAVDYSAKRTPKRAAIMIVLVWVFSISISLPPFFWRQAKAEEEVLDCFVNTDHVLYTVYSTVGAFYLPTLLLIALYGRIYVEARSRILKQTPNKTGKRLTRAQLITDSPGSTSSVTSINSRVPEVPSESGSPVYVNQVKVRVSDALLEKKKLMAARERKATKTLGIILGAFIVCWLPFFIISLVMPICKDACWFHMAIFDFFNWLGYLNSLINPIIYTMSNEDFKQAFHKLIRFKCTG

Fc1cccc2nc(N3CCN(CC4N=NN=N4)CC3)c3cccn3c12
IC50 [1]: 690 nM

Cc1[nH]c2ccc(O)cc2c1CCN
Ki [2]: 200 nM

CN1CCN(c2nc3cc(OCc4ccccc4)ccc3n3cccc23)CC1
IC50 [1]: 225 nM

Cc1cc2nc(N3CCNCC3)c3cccn3c2cc1C
IC50 [1]: 113 nM

Cc1cc2nc(N3CCN(C)CC3)c3cccn3c2cc1C
IC50 [1]: 30 nM

N#CCN1CCN(c2nc3cccc(F)c3n3cccc23)CC1
Kp [3]: 0.1
IC50 [1]: 3800 nM

O=C(O)CN1CCN(c2nc3cccc(F)c3n3cccc23)CC1
IC50 [1]: 920 nM

Fc1ccc2c(c1)nc(N1CCN(Cc3ccco3)CC1)c1cccn12
EC50 [4]: 6.6 nM
IC50 [1]: 11 nM
Efficacy (NG108-15 [5]): Partial agonist

Cc1cccc2nc(N3CCN(Cc4ccc(Br)s4)CC3)c3cccn3c12
IC50 [1]: 104 nM

CN1CCN(c2nc3cccnc3n3cccc23)CC1
IC50 [6]: 5.4 nM
IC50 [1]: 1 nM

CN1CCN(c2nc3cc(C#N)ccc3n3cccc23)CC1
IC50 [1]: 104 nM

Cc1ccc2c(c1)nc(N1CCNCC1)c1cccn12
IC50 [1]: 16.4 nM

c1ccc(CN2CCN(c3nc4ncccc4n4cccc34)CC2)cc1
Kp [3]: 2.1
Ki [7]: > 10000 nM
Ki [8]: > 10000 nM
Ki [9]: 794 nM
EC50 [4]: 4.2 nM
Ki [10]: > 10000 nM
Ki [11]: 2 nM
IC50 [1]: 2.2 nM
Efficacy (NG108-15 [5]): Partial agonist
Ki [12]: > 10000 nM

Fc1ccc2c(c1)nc(N1CCN(Cc3ccc(Br)o3)CC1)c1cccn12
IC50 [1]: 148 nM

CN1CCN(c2nc3cc(F)ccc3n3cccc23)CC1
EC50 [4]: 3 nM
Efficacy (NG108-15 [13]): Agonist

Fc1cccc2nc(N3CCN(Cc4ccc5ccccc5c4)CC3)c3cccn3c12
Kp [3]: 2.8
IC50 [1]: 780 nM

Cc1ccc2c(c1)nc(N1CCN(Cc3ccccc3)CC1)c1cccn12
IC50 [1]: 24 nM

c1ccc(CN2CCN(c3nc4cccnc4n4cccc34)CC2)cc1
EC50 [4]: 32 nM
IC50 [1]: 2.3 nM
Efficacy (NG108-15 [5]): Partial agonist

CN1CCN(c2nc3ccccc3c3ccnn23)CC1
EC50 [4]: 2.7 nM
IC50 [1]: 1.6 nM
Efficacy (NG108-15 [13]): Agonist

OCCN1CCN(c2nc3cccc(F)c3n3cccc23)CC1
Kp [3]: 20.3
Ki [14]: 1580 nM
Ki [15]: 501 nM
EC50 [4]: 54 nM
Ki [16]: > 10000 nM
Ki [10]: 501 nM
Ki [11]: 7.94 nM
Ki [17]: 2000 nM
IC50 [1]: 8.2 nM
Efficacy (NG108-15 [5]): Partial agonist
